# Screening data as filed in PubChem BioAssay.
# This is a sample that favours compounds with a hit; in the whole collection about 0.3% have one here.
# LANA-nucl inh: inhibitors of KSHV LANA-nucleosome binding, primary screen, biochemical, fluorescence polarization, FITC-LANA1-23, chicken nucleosomes; FITC-LANA1-23 / chicken nucleosome fluorescence polarization; hits give low values; 51,000 compounds, 0.3% hits; z-score (test concentration not listed);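 active = both repeat wells score below -2 in polarization z-score versus plate sample wells, excluding overly bright wells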
#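 Material: Purified chicken nucleosomes with FITC-labelled LANA N-terminal peptide (1-23) | Reagent: 50 nM FITC-LANA1-23 probe | Medium: TEN-BT buffer, pH 7.5 | Times: 10–45 min incubation at room temperature | Detection: Fluorescence polarization | Replication: Duplicates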
# Ab BasE inh: BasE siderophore enzyme inhibitors, primary screen, biochemical, Acinetobacter baumannii ATCC 17978, fluorescence polarization; 84,000 compounds, 0.1% hits; purified BasE, fluorescence polarization binding displacement; inhibition, % (concentration not given with the values); in the data active = inhibition above about 25%, passing the limit was not always enough;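 also: 0% = negative plate control signal and 100% = positive plate control signal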
# * = called active by the depositor; / = no result shown; ! = not active in a repeat.
SMILES,LANA-nucl inh,Ab BasE inh
CC(c1ccccc1)N1CCNCC1 (stereo unspecified),0.09,-1.9
O=C1/C(=C/c2ccccc2C(F)(F)F)N2CCC1CC2,-0.815,/
CC[n+]1c(-c2ccccc2)c2cc(N)ccc2c2ccc(N)cc21,-6.03*,3.8
CC(C)COP(C)(=O)C(N)=O (stereo unspecified),/,2.0
CN1C(=O)/C(=C/c2ccc(I)o2)C(=O)NC1=S,0.567,40.8*
COCC(C)N=C=S (stereo unspecified),/,2.0
C1=C(c2cccnc2)Nc2ncnn2C1c1cccs1 (stereo unspecified),-8.79*,21.2
CC[C@@]1(O)C(=O)OCc2c1cc1n(c2=O)Cc2cc3c(O)cccc3nc2-1,-3.07*!,9.0
CC12NC(=O)CN1CCc1ccccc12 (stereo unspecified),-0.107,4.8
CCOc1cc(C=C2C(=O)N(C)C(=S)N(C)C2=O)ccc1OC(C)C(=O)O (stereo unspecified),0.223,2.5
O=S1(=O)N(Cc2ccccc2)CCCN1Cc1ccc(Cl)cc1,/,-1.4
CCN(CC)P1(=S)OC(c2ccc(I)cc2)=Nc2c1c(C)nn2CCC#N (stereo unspecified),/,-1.1
CCn1cc(C=C2C(=O)NC(=O)NC2=O)c2ccccc21,-3.24*,1.9
CCCCn1nc(C)c(C(=O)Nc2nc3ccccc3[nH]2)c1Cl,/,1.4
N#Cc1c(N)[n+]([O-])c2ccccc2[n+]1[O-],-8.29*,1.4
C=C1C2C[C@@]3(C4CC5C6(C3C[C@@H]2O)[C@@H](O)CC[C@@]5(C)CN(CC)[C@H]46)[C@@H]1O (stereo partly specified),-0.558,-1.5
C[C@@]12C[C@H](O)CCN1CCc1ccccc12,-2.38*,5.7
CC(=O)Nc1ccc(C=C(C#N)C#N)cc1,0.0255,4.0
CC1CC(C)CN(CC(=O)c2ccccc2Br)C1 (stereo unspecified),/,-1.8
CCOc1cc(C=C2C(=O)NC(=O)NC2=O)cc(Cl)c1O,-2.4*,0.8
C=CC(=O)N(CC)CC,-1.27,3.6
C=CCN1C(=O)/C(=C/c2ccco2)C(=O)NC1=S,0.374,8.9
CC[C@@]1(O)C(=O)OCc2c1cc1n(c2=O)Cc2cc3ccccc3nc2-1,0.0175,-3.3
O=C1NC(=O)C(=Cc2cn(Cc3ccccc3)c3ccccc23)C(=O)N1,/,3.4
